Screening results as filed in PubChem.
T cell HTS: modulates CD8 T cell binding to vesicles; 330,000 compounds, 0.068% hits; 2C CD8+ T cell-vesicle binding, flow cytometry; hits give low values; response (vesicle binding), % at 7 µM;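 active = response, share of CD8 T cells binding vesicles, and their 90th percentile fluorescence all below set limits, cut at about 80% in these data, passing the limit was not always enough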;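 note: values below 100% mean blocked vesicle binding to the CD8+ T cells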
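Assay system – 2C mouse CD8+ T cells · Also added – QL9-loaded Drosophila micro-vesicles · Timing – Cell–vesicle co-incubation 1.5 h at 37 °C, staining 20 min on ice · Signal – flow cytometry of vesicle-bound cells · Measure – percent CD8+ FL2 mean versus row control · Controls – Peptide-free naked vesicles (low) and QL9 vesicles with 0.7% DMSO vehicle (high)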
Pemphigus Ab inh: inhibitors of pemphigus antibody binding to human desmoglein-3; P32926; DSG3-coupled beads, scFv-anti-DSG3-GFP binding, flow cytometry; hits give low values; binding (percent of control), % at 10 µM; 310,000 compounds, 0.48% hits; AID 588358;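 active = binding more than 3 SD below its plate's average and above zero; inconclusive = below that plate limit but binding exactly zero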;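 note: hits lower antibody fragment binding to DSG3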
Target sequence (P32926 whole entry, looked up, the tested form may be a part): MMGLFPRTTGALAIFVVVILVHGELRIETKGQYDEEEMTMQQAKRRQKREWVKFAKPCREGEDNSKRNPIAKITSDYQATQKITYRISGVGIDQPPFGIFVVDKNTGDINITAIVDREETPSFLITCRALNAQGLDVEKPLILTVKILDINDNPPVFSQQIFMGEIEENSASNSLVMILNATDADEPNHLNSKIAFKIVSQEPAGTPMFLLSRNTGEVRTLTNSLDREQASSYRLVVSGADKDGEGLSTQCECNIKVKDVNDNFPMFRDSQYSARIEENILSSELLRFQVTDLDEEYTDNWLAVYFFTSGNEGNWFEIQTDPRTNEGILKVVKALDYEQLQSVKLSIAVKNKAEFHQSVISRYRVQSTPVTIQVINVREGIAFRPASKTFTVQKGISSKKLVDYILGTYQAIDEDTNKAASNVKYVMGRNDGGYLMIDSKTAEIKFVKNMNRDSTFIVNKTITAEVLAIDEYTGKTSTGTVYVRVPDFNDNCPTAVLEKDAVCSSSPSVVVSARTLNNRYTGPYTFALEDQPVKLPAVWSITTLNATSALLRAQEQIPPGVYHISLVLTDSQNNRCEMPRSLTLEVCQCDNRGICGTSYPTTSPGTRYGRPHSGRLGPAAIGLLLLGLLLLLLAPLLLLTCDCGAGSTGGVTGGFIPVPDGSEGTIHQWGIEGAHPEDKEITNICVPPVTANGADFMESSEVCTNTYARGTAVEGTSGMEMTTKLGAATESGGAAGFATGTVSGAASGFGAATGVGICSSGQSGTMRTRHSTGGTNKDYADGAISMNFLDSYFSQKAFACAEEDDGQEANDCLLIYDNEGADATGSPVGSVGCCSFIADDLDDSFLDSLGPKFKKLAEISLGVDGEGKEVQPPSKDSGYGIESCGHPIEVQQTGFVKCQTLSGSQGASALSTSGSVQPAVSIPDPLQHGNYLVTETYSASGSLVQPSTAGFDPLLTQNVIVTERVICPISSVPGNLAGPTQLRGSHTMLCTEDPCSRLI
Myeloid diff MLP: promotes myeloid progenitor differentiation. 360,000 compounds, 1% hits. ER-HoxA9 myeloid progenitors, lysozyme-GFP differentiation, flow cytometry. AID 624256. calls only at 10 µM;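 active = normalized GFP-positive differentiation at or above the plate's own cutoff, the solvent-only control mean plus 3 SD; inconclusive = no clear call, values can overlap the other calls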;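 note: cells exposed to compound for four days before flow analysis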
Vif inh: HIV Vif inhibition. 340,000 compounds, 0.35% hits. inhibition, % at 7.49 µM. HEK293T cells, Vif self-association by quenched fluorescence, imaging, 24 h; in the data active = inhibition above about 50%, passing the limit was not always enough; inconclusive = no clear call, values can overlap the other calls; inactive = below about 31%
The depositor's hits bear a star; i = inactive; ? = inconclusive; / = no result given; + = active, no number; ! = repeats disagree. Compounds with a hit are over-represented: about 1.7% of the library has one in this group of screens.

SMILES | T cell HTS | Pemphigus Ab inh | Myeloid diff MLP | Vif inh
O=C(NCCN1CCOCC1)c1cccc(S(=O)(=O)N2CCCCCC2)c1 | 125 | 123 | i | 5
O=[N+]([O-])c1cccnc1Nc1ccc(Cl)cc1 | / | 96 | i | -3
O=[N+]([O-])c1ccc(N/N=C/c2ccc[nH]2)cc1 | 466 | 127 | ? | 7
Cc1ccc(NC(=O)CCNC(=O)c2ccc([N+](=O)[O-])cc2)cc1C | 238 | 234 | + | 1
Cn1cc(C2=C(c3ccc(Cl)cc3Cl)C(=O)NC2=O)c2ccccc21 | 226 | 275 | + | /
CCC(C)Oc1cc(-c2ccnc(Nc3cccc(Cl)c3)n2)ccn1 (configuration not stated) | 706 | 101 | i | -6
CCN(CC)c1ccc2cc(-c3nc(-c4cc5ccccc5oc4=O)cs3)c(=O)oc2c1 | / | 192 | + | 3
C[C@]12CCC[C@H](O1)c1c(cc3c(c1O)C(=O)c1c(O)cc(O)cc1C3=O)O2 | 446 | 97 | i | i
CCN(CC(=O)Nc1c(F)cccc1F)C(=O)c1cccc(-n2cccc2)c1 | 382 | 104 | i | 74*
Cc1ccc(OCCC(=O)OCC(=O)Nc2cc(S(=O)(=O)N(C)C)ccc2C)cc1 | 304 | 99 | + | 4
COc1ccc(C2NC(=S)NC3=C2CCCC3=C2SCCS2)cc1 (configuration not stated) | 210 | 87 | / | 56*
C=CCn1c(O)c(C2=c3ccccc3=NC2=O)c2ccccc21 | 176 | 96 | / | 6
Clc1ccc(C(Cn2ccnc2)OCc2c(Cl)cccc2Cl)c(Cl)c1 (configuration not stated) | 663 | 96 | + | 4
Cc1csc(=O)n1CCC(=O)OCC(=O)NNC(=O)c1ccc(Cl)cc1 | / | 98 | i | /
CCOC(=O)c1sc2nc(CC(=O)OC)nc(NCc3ccco3)c2c1C | / | 104 | + | -3
NS(=O)(=O)c1ccc(NC(=O)COc2ccc(C(=O)c3ccc(F)cc3)cc2)cc1 | 208 | 54* | i | -13
CSc1sccc1/C=C(/C#N)C(=O)c1ccco1 | 222 | 110 | i | 151*
COCCCn1c(=O)/c(=C\c2ccc(OC(F)F)c(OC)c2)s/c1=C(/C#N)C(N)=O | 285 | 102 | i | 11
CCS(=O)(=O)N1N=C(c2cccc(NS(C)(=O)=O)c2)CC1c1ccc(C)cc1 (configuration not stated) | 463 | 332 | + | -4
Cc1ccccc1N1C(N)=NC(N)=NC1(C)C | 263 | 115 | + | 20
COC(=O)[C@H]1C[C@@]2(O)CN(S(=O)(=O)c3ccc(C)cc3)C[C@@]2(OC(=O)NCc2ccc(OC)c(OC)c2)C[C@H]1C(=O)OC | / | 104 | i | -1
Cc1ccc(NC(=O)CN2C(=O)CSc3ccc(S(=O)(=O)N4CCCCC4)cc32)cc1 | 454 | 99 | i | 10
COc1ccc2cc(C#N)c(SCC(=O)N3CC(=O)Nc4ccccc43)nc2c1 | 98 | 69* | i | 8
CCOC(=O)c1[nH]c(C)c(C(=O)Nc2cccc(Cl)c2C)c1C | 385 | 101 | + | 23
CCCNC(=O)c1cc(S(=O)(=O)N2CCC3(CC2)OCCO3)ccc1F | / | 104 | i | -2
SMILES | T cell HTS | Pemphigus Ab inh | Myeloid diff MLP | Vif inh
Brc1nc(-c2ccccc2)nc(-c2ccccc2)c1Br | 938 | 103 | i | 69*
COc1ccc(CN2C(=O)C(C)Nc3ncnc(N4CCN(c5ccccn5)CC4)c32)cc1 (configuration not stated) | 0.0* | 100 | i | -5
Cc1cccc(C(=O)NCCC(=O)NCc2ccccc2Cl)c1 | 993 | / | i | 54*
Cc1cc(C)nc(SCc2ccc(C(=O)N/N=C/c3ccc(C(=O)O)cc3)cc2)n1 | 272 | 27* | i | -4
Cc1cccc(Nc2nc(N)nc(CCl)n2)c1 | 405 | 112 | i | 142*
Clc1ccc(-c2cnc3cccnn23)cc1 | / | / | i | -5
Cc1cc(=O)n2c3ccccc3n(CC(O)CN3CCOCC3)c2c1C#N (configuration not stated) | 198 | 105 | i | 0
COc1ccc(CC(=O)NC2CCCCCC2)c(OC)c1 | 632 | -48* | i | -9
COc1ccc(/C=C2/CSC/C(=C/c3ccc(OC)c(OC)c3)C2=O)cc1OC | / | 94 | / | 12
O=C(CCCOc1ccc(Br)cc1)NNC(=O)c1ccncc1 | 495 | 95 | i | 67*
COc1ccc(NCc2nnc(SCC(=O)NCc3ccccc3)n2-c2ccccc2OC)cc1 | 331 | 107 | i | 13
CSc1ccccc1N=CC1=C(O)CC(C)(C)CC1=O | 412 | 99 | i | 9
COc1ccc(C=O)cc1COc1c(F)c(F)cc(F)c1F | 239 | 96 | + | -8
CCCCCCc1cc2cc(-c3nnc(-c4ccccc4O)o3)c(=O)oc2cc1O | 370 | 113 | + | 1
CCOC(=O)CSc1nc(N)c(C#N)c(-c2cccs2)c1C#N | 310 | 116 | i | -9
C=CCC[C@@H](Cc1ccc(F)cc1)C(=O)OCCNC(=O)[C@H](CC=C)CC(=O)NCCO | 300 | 95 | i | /
S=c1[nH]nc(-c2cc(-c3ccccc3)n[nH]2)n1/N=C/c1c(Cl)cccc1Cl | 215 | / | + | -2
NS(=O)(=O)c1ccc(NC(=S)NCc2ccccc2)cc1 | 340 | 99 | i | 2
CC[n+]1c(/C=C2\C=C(C)CC(C)(C)C2)sc2ccccc21 | 326 | 74 | i | 26
Cc1cc2oc(=O)cc(CSc3nnc(C)n3N)c2cc1C(C)C | 267 | 123 | + | -1
COC1=CC2(O)CCCC2=CC1=O (configuration not stated) | 346 | 100 | + | 25
O=C(COc1cccc(Cl)c1)Nc1ccccc1N1CCCCC1 | 288 | 97 | i | 8
COC(=O)c1cn(C(=O)c2ccc(OC)cc2)c2ccccc12 | 187 | 111 | i | 12
CCN(c1ccccc1)S(=O)(=O)c1cccc(C(=O)NCC(c2ccc(F)cc2)N2CCOCC2)c1 (configuration not stated) | / | 112 | i | -17
CC(=O)NC(c1ccccc1)c1nc(-c2cnc3ccccc3c2)cs1 (configuration not stated) | / | / | i | -4
CCc1nnc(NC(=O)/C=C/c2ccco2)s1 | 350 | 99 | i | -1
